Published values of several laboratories.
Lines come from different studies, so protocols differ.
Cell line: A549

| SMILES | read-out | technique | time | IC50 [µM] |
| --- | --- | --- | --- | --- |
| O=C([O-])c1ccc(-n2nc(-c3ccccc3O)nc2-c2ccccc2[O-])cc1.O=C([O-])c1ccc(-n2nc(-c3ccccc3O)nc2-c2ccccc2[O-])cc1.[Ti+4] | cell growth or viability | MTT | 72 h | 20 |
| CC(C)(C)NC(=O)NNC(=O)c1ccc(Nc2nccc(-c3ccccn3)n2)cc1 | cell growth or viability | MTT |  | > 40 |
| COc1ccccc1C#CCNCC(O)COc1cccc2[nH]c3ccccc3c12 (stereo not drawn) | cell growth or viability | CCK-8 | 72 h | > 100 |
| COC(=O)/C=C1\S/C(=N\C(=O)c2ccc3ccccc3c2)N(C2CCCCC2)C1=O | cell growth or viability |  | 48 h | 13.4 |
| CCC(=O)Nc1cc(Nc2nc(N3CCc4sccc4C3)c3cccnc3n2)c(OC)cc1N1CCOCC1 | cell growth or viability | MTT |  | > 50 |
| O=C(N/N=C/c1cccn1CCCN1CCCCC1)Nc1cc2c(Nc3ccc(F)c(Cl)c3)ncnc2cc1O[C@H]1CCOC1 | cell growth or viability | MTT | 72 h | 2.44 |
| Oc1ccc(-c2csc(Nc3ccc4c(O)ncnc4c3)n2)cc1 | cell growth or viability | MTT |  | 31.2 |
| CN(C)CCn1cccc1/C=N/NC(=O)Nc1cc2c(Nc3ccc(F)c(Cl)c3)ncnc2cc1O[C@H]1CCOC1 | cell growth or viability | MTT | 72 h | 1.84 |
| COc1cccc(Oc2ccccc2NC(=O)CNC(=O)c2c(C)cc(C)cc2C)c1 | cell growth or viability |  |  | 4.7 |
| NNc1nc(Nc2ccccc2)nc(Nc2ccc(Br)cc2)n1 | cell growth or viability | SRB | 72 h | > 30 |
| Nc1ccc(-c2csc(Nc3ccc4c(O)ncnc4c3)n2)cc1 | cell growth or viability | MTT |  | 29.6 |
| COc1c(C)cnc(COc2ccc(NC(=O)Nc3ccc(Cl)cc3)cc2)c1C | cell growth or viability | MTT | 72 h | 13.7 |
| Cc1ccc(NC(=O)CSc2nnc(Cn3cnc4c3c(=O)n(C)c(=O)n4C)n2-c2ccccc2)cc1C | cell growth or viability | MTT |  | 198 |
| COc1cccc2c1C(=O)c1c(O)c3c(c(O)c1C2=O)C[C@@](O)(C(=O)CO)C[C@@H]3O[C@H]1C[C@H](N)[C@H](O)[C@H](C)O1 | cell growth or viability | MTT | 48 h | 2.42 |
| CC1=C(O)C(=O)C=C2C1=CC=C1[C@@]2(C)CC[C@@]2(C)[C@@H]3C[C@](C)(C(=O)OCCCCCO)CC[C@]3(C)CC[C@]12C | cell growth or viability | MTT | 48 h | > 100 |
| CCCCNC(=O)NNC(=O)c1cccc(Nc2nccc(-c3ccncc3)n2)c1 | cell growth or viability | MTT | 24 h | 30.6 |
| COc1ccnc(COc2ccc(NC(=O)Nc3ccc(Cl)c(C(F)(F)F)c3)cc2)c1OC | cell growth or viability | MTT | 72 h | 15.4 |
| C=CC(=O)Nc1cc(Nc2nc(N3CCc4sccc4C3)c3cccnc3n2)c(OC)cc1N(C)C | cell growth or viability | MTT |  | > 50 |
| Cc1c(OCC(F)(F)F)ccnc1COc1ccc(NC(=O)Nc2ccc(Cl)cc2)cc1 | cell growth or viability | MTT | 72 h | 2.39 |

| SMILES | read-out | technique | time | IC50 [µM] |
| --- | --- | --- | --- | --- |
| Nc1ccc(Cl)c[n+]1[Pt-2]([Cl])([Cl])[n+]1cc(Cl)ccc1N | cell growth or viability | MTT | 48 h | 6.34 |
| CN1C(=O)/C(=N\NC(=O)c2cc3ccccc3[nH]2)c2cc(Cl)ccc21 | cell growth or viability |  |  | 2.13 |
| CC(=O)O[C@H]1C(=O)[C@@]2(C)[C@H]([C@H](OC(=O)c3ccccc3)[C@]3(O)C[C@H](OC(=O)[C@H](O)[C@@H](NC(=O)c4ccccc4)c4ccccc4)C(C)=C1C3(C)C)[C@]1(OC(C)=O)CO[C@@H]1C[C@@H]2O | cell growth or viability | SRB |  | 0.03 |
| COc1ccccc1/C=C/CNCC(O)COc1ccc2c(c1)[nH]c1ccccc12 (stereo not drawn) | cell growth or viability | CCK-8 | 72 h | 6.8 |
| COc1cccc2c1C(=O)c1c(O)c3c(c(O)c1C2=O)C[C@@](O)(C(=O)CO)C[C@@H]3O[C@H]1C[C@H](N)[C@H](O)[C@H](C)O1 | cell growth or viability |  | 48 h | 0.56 |
| O=C1Nc2ccc(Cl)cc2/C1=N/NC(=O)c1cc2ccccc2[nH]1 | cell growth or viability |  |  | 19.7 |
| Cc1ccc(C)n1-c1ccc(-c2nnc(-c3ccccc3Cl)[nH]2)cc1 | cell growth or viability | MTT | 72 h | 228 |
| COc1cc(N(C)CCN(C)C)c(NC(=O)/C=C/C(C)C)cc1Nc1nc(Nc2cnn(C)c2)c2sccc2n1 | cell growth or viability | MTT |  | 0.44 |
| Cc1ccc(-c2ccc(O)cc2)c(C(=C2C=CC(=O)C=C2)c2ccc(O)cc2)c1C#Cc1ccc(O)cc1 | cell growth or viability | MTT | 48 h | 17.6 |
| CS(=O)(=O)c1ccc(-n2cc(/C=N/N=c3\[nH]c(-c4ccc([N+](=O)[O-])cc4)cs3)c(-c3ccc([N+](=O)[O-])cc3)n2)cc1 | cell growth or viability | MTT | 48 h | 22.2 |
| O=C(NC(=S)NCc1ccccc1)c1ccc2ccccc2c1 | cell growth or viability |  | 48 h | 5.53 |
| Cc1cccc(NC(=O)NNC(=O)c2ccc(Nc3nccc(-c4ccccn4)n3)cc2)c1 | cell growth or viability | MTT |  | > 40 |
| C=C(Cl)C(=O)Nc1cc(Nc2nc(N3CCCC3)c3sccc3n2)c(OC)cc1N(C)CCN(C)C | cell growth or viability | MTT |  | 4.54 |
| COc1cc2ncnc(Nc3ccc(F)c(Cl)c3)c2cc1NC(=O)N/N=C/c1cccn1CCN(C)C | cell growth or viability | MTT | 72 h | 4.3 |
| COc1cccc(NC(=O)CN2C(=O)/C(=C/c3ccc(F)cc3)SC2=S)c1 | cell growth or viability | MTT |  | 14.4 |
| COc1cc(/C=C/C(=O)C(=Cc2cccc(OC)c2OC)C(=O)/C=C/c2ccc(O)c(OC)c2)ccc1O | colony formation |  | 9 days | ~0.4 |
| COc1cc2ncnc(Nc3ccc(F)c(Cl)c3)c2cc1NC(=O)N/N=C/c1cccn1CCCN(C)C | cell growth or viability | MTT | 72 h | 2 |
| CN1C(=O)/C(=N\NC(=O)c2cc3ccccc3[nH]2)c2cc(Br)ccc21 | cell growth or viability |  |  | 1.49 |
| C=CC(=O)Nc1cc(Nc2nc(N3CCc4sccc4C3)c3sccc3n2)c(OC)cc1N1CCN(C)CC1 | cell growth or viability | MTT |  | 1.96 |

| SMILES | read-out | technique | time | IC50 [µM] |
| --- | --- | --- | --- | --- |
| CC1=C(O)C(=O)C=C2C1=CC=C1[C@@]2(C)CC[C@@]2(C)[C@@H]3C[C@](C)(C(=O)OCCCCCCCO)CC[C@]3(C)CC[C@]12C | cell growth or viability | MTT | 48 h | > 100 |
| COc1cc2ncnc(Nc3ccc(F)c(Cl)c3)c2cc1NC(=O)N/N=C/CN1CCOCC1 | cell growth or viability | MTT | 72 h | 6.69 |
| COc1ccccc1/C=C/CNCC(O)COc1cccc2[nH]ccc12 (stereo not drawn) | cell growth or viability | CCK-8 | 72 h | 26.9 |
| C=CC(=O)Nc1cc(Nc2nc(N3CCc4sccc4C3)c3cccnc3n2)c(OC)cc1N1CCN(C(C)=O)CC1 | cell growth or viability | MTT |  | > 50 |
| CCCCC/C=C/C(=O)CCc1ccc(O)c(OC)c1 | cell growth or viability | SRB |  | 18.6 |
| CCCNc1nc(NCCC)nc(Nc2ccc(Br)cc2)n1 | cell growth or viability | SRB | 72 h | 16.1 |
| COc1cc2ncnc(Nc3ccc(F)c(Cl)c3)c2cc1NC(=O)N/N=C/c1cccn1CCN1CCCCC1 | cell growth or viability | MTT | 72 h | 2.31 |
| COc1ccccc1OCCN(C)CC(O)COc1cccc2[nH]c3ccccc3c12 (stereo not drawn) | cell growth or viability | CCK-8 | 72 h | 33.3 |
| COc1c(C)cnc(COc2ccc(NC(=O)Nc3ccc(Cl)c(C(F)(F)F)c3)cc2)c1C | cell growth or viability | MTT | 72 h | 6.63 |
| COc1c2c(cc3c1OCO3)[C@]13C=C[C@H](OC)C[C@H]1N(C2)C[C@H]3OC(=O)c1cccc(C)c1 | cell growth or viability | WST-1 |  | > 10 |
| COc1cc(-c2nc(C(=O)Nc3nnc(-c4cc5ccccc5n4C)s3)cc3c2[nH]c2ccccc23)cc(OC)c1OC | cell growth or viability | MTT | 72 h | 7.85 |
| O=C(NC(=S)NCc1ccc(CNC(=S)NC(=O)c2ccc3ccccc3c2)cc1)c1ccc2ccccc2c1 | cell growth or viability |  | 48 h | 2.82 |
| Cc1ccc(C)n1-c1ccc(-c2nnc(-c3ccc(Br)cc3)[nH]2)cc1 | cell growth or viability | MTT | 72 h | 225 |
| COc1cc2ncnc(Nc3ccc(F)c(Cl)c3)c2cc1NC(=O)N/N=C/c1cccn1CCCN1CCN(C)CC1 | cell growth or viability | MTT | 72 h | 3.23 |
| O=C(CN1C(=O)/C(=C/c2ccco2)SC1=S)Nc1ccccc1 | cell growth or viability | MTT |  | 14.9 |
| COc1ccccc1OCCNC(=O)COc1cccc2[nH]c3ccccc3c12 | cell growth or viability | CCK-8 | 72 h | > 100 |
| CCCCCCCCCCCC(=O)Oc1c(C)c(O)c(C(=O)/C=C/c2ccccc2)c(OC)c1C | cell growth or viability | SRB | 72 h | > 50 |
| C=C(Cl)C(=O)Nc1cc(Nc2nc(N3CCc4sccc4C3)c3sccc3n2)c(OC)cc1N(C)CCN(C)C | cell growth or viability | MTT |  | 1.51 |
| COc1ccnc(COc2ccc(NC(=O)Nc3cccc(C(F)(F)F)c3)cc2)c1OC | cell growth or viability | MTT | 72 h | 6.65 |
